The values that follow come from ChEMBL document CHEMBL1926615, “1,2,3-Triazole tethered β-lactam-chalcone bifunctional hybrids: synthesis and anticancer evaluation” (Eur J Med Chem, 2012).

Each structure is given as a SMILES string.

Common to all, as to type: functional
Experiment [1] concerns Caco-2. Nature of the experiment: Growth inhibition of human Caco2 cells at 20 uM after 48 hrs by SRB assay. The following applies: Caco-2, 48 h, read-out: GI. The essentials: (§1)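 Cells grown in RPMI-1640 (2 mM glutamine, pH 7.4, 10% fetal calf serum, penicillin/streptomycin) at 37 °C, 5% CO2, 90% RH. Seeded as suspension of 1 x 10^5 cells/ml, grown 24 h, then test solutions (from DMSO stocks diluted in medium with gentamycin) added for 48 h. Fixed with TCA at 4 °C 1 h, SRB stained, dye dissolved in Tris-HCl pH 10.4, OD 540 nm. Percent growth inhibition computed versus untreated growth after blank subtraction.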
A general note: The SRB assay estimates cell density from bound dye.

Experiment [2] relates to THP-1. Description: Growth inhibition of human THP1 cells at 20 uM after 48 hrs by SRB assay. The following applies: THP-1, 48 h, read-out: GI. Summed up:
as §1

Experiment [3] has as its system PC-3. Nature of the experiment: Growth inhibition of human PC3 cells at 1 uM after 48 hrs by SRB assay. The following applies: PC-3, 48 h, read-out: GI. The essentials:
(§2)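 Sulforhodamine B readout at 540 nm after 48 h exposure of cells seeded at 1×10⁵ cells/ml and pre-grown 24 h in RPMI-1640 with 10% fetal calf serum (37 °C, 5% CO2). Compounds diluted in medium from DMSO stocks.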

Experiment [4] relates to A549. Description: Growth inhibition of human A549 cells at 1 uM after 48 hrs by SRB assay. The following applies: A549, 48 h, read-out: GI. The essentials: as §2

In the case of `O=c1[nH]cc(F)c(=O)[nH]1` [FLUOROURACIL], the inhibition of growth at 20 µM in experiment [1] came out at 68%; in experiment [2], 70%. As for `CO[C@@]12[C@H](COC(N)=O)C3=C(C(=O)C(C)=C(N)C3=O)N1C[C@@H]1N[C@@H]12` [MITOMYCIN], in experiment [3], the inhibition of growth at 1 µM was found to be 60%. Regarding `CC(=O)O[C@H]1C(=O)[C@@]2(C)[C@H]([C@H](OC(=O)c3ccccc3)[C@]3(O)C[C@H](OC(=O)[C@H](O)[C@@H](NC(=O)c4ccccc4)c4ccccc4)C(C)=C1C3(C)C)[C@]1(OC(C)=O)CO[C@@H]1C[C@@H]2O` [PACLITAXEL], the inhibition of growth at 1 µM in experiment [4] came to 69%.
